For 35 molecules, MIC results are on record in ChEMBL document CHEMBL4699669, “Discovery of a Potent Adenine-Benzyltriazolo-Pleuromutilin Conjugate with Pronounced Antibacterial Activity against MRSA” (J Med Chem, 2020).

Values after ≈ are worked out from the molar mass of the structure shown.

In general, MIC refers to the smallest concentration in the dilution series that meets the test's criterion for growth inhibition. Lower therefore signals greater potency.

For this assay, the system named is Staphylococcus aureus. Briefly: Antibacterial activity against methicilin-resistant Staphylococcus aureus USA300 FPR3757 incubated for 20 to 24 hrs by microbroth dilution assay. In kind it is functional. Conditions: time hrs 20-24. An outline of the steps:
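Broth microdilution per EUCAST in Mueller-Hinton broth. Inoculum 5.0·10^5 CFU/mL, prepared from overnight single-colony cultures at OD600 0.1 then diluted 100x. Final compound concentrations 0.015–16 µg/mL. Incubation at 37 °C for 20–24 h, protected from light. MIC is the lowest concentration with no visible growth. Each replicate uses three cultures; n = 2–3.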
Background: Dilution methods test growth across graded concentrations, often in twofold steps.

Regarding `C=C[C@]1(C)C[C@@H](OC(=O)Cn2cc(-c3ccccc3Cn3cnc4c(N(CC)CC)ncnc43)nn2)[C@]2(C)[C@H](C)CC[C@]3(CCC(=O)[C@H]32)[C@@H](C)[C@@H]1O`, the MIC is 1 µg/mL (≈ 1.41 µM).

In turn, `C=C[C@]1(C)C[C@@H](OC(=O)Cn2cc(-c3ccc(CN4CCN(C)CC4)cc3)nn2)[C@]2(C)[C@H](C)CC[C@]3(CCC(=O)[C@H]32)[C@@H](C)[C@@H]1O` returned an MIC of 4 µg/mL (≈ 6.47 µM).

`C=C[C@]1(C)C[C@@H](OC(=O)Cn2cc(-c3ccccc3Cn3cc(C)c(=O)[nH]c3=O)nn2)[C@]2(C)[C@H](C)CC[C@]3(CCC(=O)[C@H]32)[C@@H](C)[C@@H]1O`: inhibition of growth (MIC) required 1 µg/mL (≈ 1.55 µM).

For `C=C[C@]1(C)C[C@@H](OC(=O)Cn2cc(-c3cccc(Cn4cc(C)c(=O)[nH]c4=O)c3)nn2)[C@]2(C)[C@H](C)CC[C@]3(CCC(=O)[C@H]32)[C@@H](C)[C@@H]1O`, 1 µg/mL (≈ 1.55 µM) was the least that counted as inhibitory (MIC).

`C=C[C@]1(C)C[C@@H](OC(=O)Cn2cc(-c3cccc(CO)c3)nn2)[C@]2(C)[C@H](C)CC[C@]3(CCC(=O)[C@H]32)[C@@H](C)[C@@H]1O` registered a minimal inhibitory concentration (MIC) of 0.5 µg/mL (≈ 0.933 µM).

In turn, `C=C[C@]1(C)C[C@@H](OC(=O)Cn2cc(-c3ccccc3Cn3cnc4c(N(CC)CC)nc(N)nc43)nn2)[C@]2(C)[C@H](C)CC[C@]3(CCC(=O)[C@H]32)[C@@H](C)[C@@H]1O` had an MIC of 0.5 µg/mL (≈ 0.691 µM).

In the case of `C=C[C@]1(C)C[C@@H](OC(=O)Cn2cc(-c3cccc(Cc4ccc(N(CC)CC)cc4)c3)nn2)[C@]2(C)[C@H](C)CC[C@]3(CCC(=O)[C@H]32)[C@@H](C)[C@@H]1O`, the MIC was found to be 8 µg/mL (≈ 12 µM). Compared with the last molecule, the MIC is about 16-fold higher.

As for `C=C[C@]1(C)C[C@@H](OC(=O)Cn2cc(-c3ccc(CN4C(=O)c5ccccc5C4=O)cc3)nn2)[C@]2(C)[C@H](C)CC[C@]3(CCC(=O)[C@H]32)[C@@H](C)[C@@H]1O`, it took 0.25 µg/mL (≈ 0.376 µM) to inhibit growth (MIC).

`C=C[C@]1(C)C[C@@H](OC(=O)Cn2cc(-c3ccc(Cn4cc(C)c(=O)[nH]c4=O)cc3)nn2)[C@]2(C)[C@H](C)CC[C@]3(CCC(=O)[C@H]32)[C@@H](C)[C@@H]1O` gave a minimum inhibitory concentration (MIC) of 0.13 µg/mL (≈ 0.202 µM).

`C=C[C@]1(C)C[C@@H](OC(=O)Cn2cc(-c3ccc(-n4cnc5c(N)ncnc54)cc3)nn2)[C@]2(C)[C@H](C)CC[C@]3(CCC(=O)[C@H]32)[C@@H](C)[C@@H]1O` registered an MIC of 0.5 µg/mL (≈ 0.783 µM).

Turning to `C=C[C@]1(C)C[C@@H](OC(=O)Cn2cc(-c3cccc(Cc4cccc(CO)c4)c3)nn2)[C@]2(C)[C@H](C)CC[C@]3(CCC(=O)[C@H]32)[C@@H](C)[C@@H]1O`, the minimum inhibitory concentration (MIC) turned out to be 1 µg/mL (≈ 1.6 µM). Against the preceding molecule, the MIC is about 2-fold higher.

Take `C=C[C@]1(C)C[C@@H](OC(=O)Cn2cc(-c3cccc(-n4cnc5c(N)ncnc54)c3)nn2)[C@]2(C)[C@H](C)CC[C@]3(CCC(=O)[C@H]32)[C@@H](C)[C@@H]1O`: the minimal inhibitory concentration (MIC) worked out at 0.06 µg/mL (≈ 0.0939 µM).

As for `C=C[C@]1(C)C[C@@H](OC(=O)Cn2cc(-c3ccccc3CN)nn2)[C@]2(C)[C@H](C)CC[C@]3(CCC(=O)[C@H]32)[C@@H](C)[C@@H]1O`, 4 µg/mL (≈ 7.48 µM) was the least that counted as inhibitory (MIC).

For `C=C[C@]1(C)C[C@@H](OC(=O)Cn2cc(-c3ccc(CN(CC)CC)cc3)nn2)[C@]2(C)[C@H](C)CC[C@]3(CCC(=O)[C@H]32)[C@@H](C)[C@@H]1O`, inhibition of growth (MIC) required 4 µg/mL (≈ 6.77 µM).

The molecule `C=C[C@]1(C)C[C@@H](OC(=O)Cn2cc(-c3cccc(Cn4cnc5c(N(CC)CC)nc(N)nc54)c3)nn2)[C@]2(C)[C@H](C)CC[C@]3(CCC(=O)[C@H]32)[C@@H](C)[C@@H]1O` yielded an MIC of 0.5 µg/mL (≈ 0.691 µM).

On to `C=C[C@]1(C)C[C@@H](OC(=O)Cn2cc(-c3cccc(N)c3)nn2)[C@]2(C)[C@H](C)CC[C@]3(CCC(=O)[C@H]32)[C@@H](C)[C@@H]1O`, for which the minimal inhibitory concentration (MIC) was 1 µg/mL (≈ 1.92 µM).

`C=C[C@]1(C)C[C@@H](OC(=O)Cn2cc(-c3ccccc3Cn3cnc4c(N)ncnc43)nn2)[C@]2(C)[C@H](C)CC[C@]3(CCC(=O)[C@H]32)[C@@H](C)[C@@H]1O`: the minimal inhibitory concentration (MIC) is 0.5 µg/mL (≈ 0.766 µM). Compared with the last molecule, the MIC is about 2-fold lower.

The molecule `C=C[C@]1(C)C[C@@H](OC(=O)Cn2cc(-c3ccc(Cn4cnc5c(N(CC)CC)ncnc54)cc3)nn2)[C@]2(C)[C@H](C)CC[C@]3(CCC(=O)[C@H]32)[C@@H](C)[C@@H]1O` came in with a minimal inhibitory concentration (MIC) of 0.25 µg/mL (≈ 0.353 µM). This MIC lies about 2-fold lower than the previous one.

`C=C[C@]1(C)C[C@@H](OC(=O)Cn2cc(-c3cccc(CN4CCN(C)CC4)c3)nn2)[C@]2(C)[C@H](C)CC[C@]3(CCC(=O)[C@H]32)[C@@H](C)[C@@H]1O` yielded a minimal inhibitory concentration (MIC) of 2 µg/mL (≈ 3.24 µM).

As to `C=C[C@]1(C)C[C@@H](OC(=O)Cn2cc(-c3ccc(CN)cc3)nn2)[C@]2(C)[C@H](C)CC[C@]3(CCC(=O)[C@H]32)[C@@H](C)[C@@H]1O`, inhibition of growth (MIC) required 2 µg/mL (≈ 3.74 µM).

Consider `C=C[C@]1(C)C[C@@H](OC(=O)Cn2cc(-c3ccc(Cc4ccc(OC)cc4)cc3)nn2)[C@]2(C)[C@H](C)CC[C@]3(CCC(=O)[C@H]32)[C@@H](C)[C@@H]1O`, for which the MIC came out at 8 µg/mL (≈ 12.8 µM).

In turn, `C=C[C@]1(C)C[C@@H](OC(=O)Cn2cc(-c3ccc(Cn4cnc5c(NC(=N)N)ncnc54)cc3)nn2)[C@]2(C)[C@H](C)CC[C@]3(CCC(=O)[C@H]32)[C@@H](C)[C@@H]1O` returned an MIC of 0.5 µg/mL (≈ 0.72 µM).

Consider `C=C[C@]1(C)C[C@@H](OC(=O)Cn2cc(-c3ccccc3)nn2)[C@]2(C)[C@H](C)CC[C@]3(CCC(=O)[C@H]32)[C@@H](C)[C@@H]1O`, for which the minimum inhibitory concentration (MIC) stood at 2 µg/mL (≈ 3.96 µM).

Consider `C=C[C@]1(C)C[C@@H](OC(=O)Cn2cc(-c3ccccc3C#N)nn2)[C@]2(C)[C@H](C)CC[C@]3(CCC(=O)[C@H]32)[C@@H](C)[C@@H]1O`, for which the lowest concentration to inhibit growth (MIC) was 0.5 µg/mL (≈ 0.942 µM).

Consider `C=C[C@]1(C)C[C@@H](OC(=O)Cn2cc(-c3cccc(Cn4cnc5c(N(CC)CC)ncnc54)c3)nn2)[C@]2(C)[C@H](C)CC[C@]3(CCC(=O)[C@H]32)[C@@H](C)[C@@H]1O`, for which the lowest concentration to inhibit growth (MIC) was 1 µg/mL (≈ 1.41 µM).

For the molecule `C=C[C@]1(C)C[C@@H](OC(=O)Cn2cc(-c3ccc(Cn4cnc5c(NCCN)ncnc54)cc3)nn2)[C@]2(C)[C@H](C)CC[C@]3(CCC(=O)[C@H]32)[C@@H](C)[C@@H]1O`, the MIC was found to be 0.5 µg/mL (≈ 0.719 µM).

Molecule `C=C[C@]1(C)C[C@@H](OC(=O)Cn2cc(-c3ccccc3Cc3ccc(OC)cc3)nn2)[C@]2(C)[C@H](C)CC[C@]3(CCC(=O)[C@H]32)[C@@H](C)[C@@H]1O` returned a minimum inhibitory concentration (MIC) of 2 µg/mL (≈ 3.2 µM).

`C=C[C@]1(C)C[C@@H](OC(=O)Cn2cc(-c3cccc(Cn4cnc5c(N)ncnc54)c3)nn2)[C@]2(C)[C@H](C)CC[C@]3(CCC(=O)[C@H]32)[C@@H](C)[C@@H]1O` showed a minimal inhibitory concentration (MIC) of 0.25 µg/mL (≈ 0.383 µM). This MIC is about 8-fold lower than that of the molecule before.

For `C=C[C@]1(C)C[C@@H](OC(=O)Cn2cc(-c3cccc(Cn4cnc5c(N6CCN(C)CC6)ncnc54)c3)nn2)[C@]2(C)[C@H](C)CC[C@]3(CCC(=O)[C@H]32)[C@@H](C)[C@@H]1O`, inhibition of growth (MIC) required 0.5 µg/mL (≈ 0.679 µM).

Consider `C=C[C@]1(C)C[C@@H](OC(=O)Cn2cc(-c3cccc(Cc4cccc(CN(CC)CC)c4)c3)nn2)[C@]2(C)[C@H](C)CC[C@]3(CCC(=O)[C@H]32)[C@@H](C)[C@@H]1O`, for which the MIC worked out at 2 µg/mL (≈ 2.94 µM).

Regarding `C=C[C@]1(C)C[C@@H](OC(=O)Cn2cc(-c3cccc(CN)c3)nn2)[C@]2(C)[C@H](C)CC[C@]3(CCC(=O)[C@H]32)[C@@H](C)[C@@H]1O`, 2 µg/mL (≈ 3.74 µM) was the least that counted as inhibitory (MIC).

In turn, `C=C[C@]1(C)C[C@@H](OC(=O)Cn2cc(-c3cccc(CN(CC)CC)c3)nn2)[C@]2(C)[C@H](C)CC[C@]3(CCC(=O)[C@H]32)[C@@H](C)[C@@H]1O` had a minimal inhibitory concentration (MIC) of 2 µg/mL (≈ 3.39 µM).

With `C=C[C@]1(C)C[C@@H](OC(=O)Cn2cc(-c3cccc(C#N)c3)nn2)[C@]2(C)[C@H](C)CC[C@]3(CCC(=O)[C@H]32)[C@@H](C)[C@@H]1O`, the minimal inhibitory concentration (MIC) was 1 µg/mL (≈ 1.88 µM). This MIC lies about 2-fold lower than the previous one.

As for `C=C[C@]1(C)C[C@@H](OC(=O)Cn2cc(-c3cccc(Cc4ccc(OC)cc4)c3)nn2)[C@]2(C)[C@H](C)CC[C@]3(CCC(=O)[C@H]32)[C@@H](C)[C@@H]1O`, the minimum inhibitory concentration (MIC) is 16 µg/mL (≈ 25.6 µM). This MIC is about 16-fold higher than that of the molecule before.

With `C=C[C@]1(C)C[C@@H](OC(=O)Cn2cc(-c3ccc(CO)cc3)nn2)[C@]2(C)[C@H](C)CC[C@]3(CCC(=O)[C@H]32)[C@@H](C)[C@@H]1O`, it took 0.25 µg/mL (≈ 0.467 µM) to inhibit growth (MIC).
